# TRPC6 activator = mouse TRPC6 channel activation; Q61143; HEK293-TRPC6 membrane potential dye fluorescence; active compounds read high; B-score at 10 µM; 0.13% of 310,000 active;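 active = B-score of the integrated fluorescence ratio above library mean plus 3 SD, and starting fluorescence ratio within library mean plus 5 SD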;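 note: higher score means more depolarization so channel activation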
# Target sequence (Q61143 whole entry, looked up): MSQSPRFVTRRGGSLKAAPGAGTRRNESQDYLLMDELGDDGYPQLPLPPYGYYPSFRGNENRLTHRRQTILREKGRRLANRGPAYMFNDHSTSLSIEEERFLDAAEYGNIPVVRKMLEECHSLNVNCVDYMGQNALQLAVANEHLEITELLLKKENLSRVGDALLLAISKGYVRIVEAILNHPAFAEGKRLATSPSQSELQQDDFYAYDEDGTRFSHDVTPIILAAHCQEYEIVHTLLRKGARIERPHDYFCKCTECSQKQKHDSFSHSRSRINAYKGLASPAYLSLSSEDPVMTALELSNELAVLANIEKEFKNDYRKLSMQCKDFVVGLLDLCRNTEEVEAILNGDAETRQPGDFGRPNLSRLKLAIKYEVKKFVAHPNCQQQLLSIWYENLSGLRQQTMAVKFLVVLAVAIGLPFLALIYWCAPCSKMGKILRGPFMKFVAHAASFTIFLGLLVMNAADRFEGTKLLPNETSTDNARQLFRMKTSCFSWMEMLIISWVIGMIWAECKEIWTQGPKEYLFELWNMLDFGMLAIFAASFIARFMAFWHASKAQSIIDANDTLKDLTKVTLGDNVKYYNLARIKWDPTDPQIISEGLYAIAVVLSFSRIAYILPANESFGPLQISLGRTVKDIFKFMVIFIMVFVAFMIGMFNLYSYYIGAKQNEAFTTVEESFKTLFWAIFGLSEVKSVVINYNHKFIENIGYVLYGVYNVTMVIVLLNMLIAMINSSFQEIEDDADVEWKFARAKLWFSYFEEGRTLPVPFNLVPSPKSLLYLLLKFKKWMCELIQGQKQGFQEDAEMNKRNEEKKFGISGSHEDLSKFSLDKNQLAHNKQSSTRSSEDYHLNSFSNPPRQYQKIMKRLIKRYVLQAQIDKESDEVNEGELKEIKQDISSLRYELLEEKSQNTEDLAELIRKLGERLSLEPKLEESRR
# FID counter = displaces DNA intercalator in HCV helicase counter-screen | DNA fluorescent intercalator displacement, fluorescence | inhibition, % at 7.9 µM | 0.17% of 290,000 active | AID 1845; in the data active = inhibition above about 37%;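 note: 0% = vehicle and 100% = reference compound; higher means more ethidium bromide displaced from hairpin DNA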
# TRPC4 act = opens the mouse TRPC4 cation channel; HEK293 TRPC4beta/mu-opioid, Fluo4 calcium fluorescence; active compounds read high; B-score at 10 µM; 0.49% of 310,000 active; Q9QUQ5; AID 2237;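 active = B-score above 5 SD of library B-scores, and initial fluorescence ratio not above library mean plus 5 SD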;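 note: positive B-score marks a calcium rise read as TRPC4 activation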
#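 Assay system: HEK293 stable line with TRPC4beta plus mu-opioid receptor; schedule: 45 min room-temperature Fluo4 loading, 110 s read; technique: kinetic Fluo4 calcium fluorescence; evaluation: integrated baseline-normalised fluorescence ratio, converted to per-well B score; controls: buffer (low) and maximal DAMGO (high)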
# TRPC6 inhibitor = blocks the mouse TRPC6 cation channel | HEK293-TRPC6, membrane potential dye, ACh-evoked depolarization; active compounds read low | B-score at 10 µM | 1.1% of 310,000 active | AID 2553;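 active = B-score under library mean minus 3 SD, initial fluorescence not abnormally high, positive integrated signal ratio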;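 note: B-score derived from integrated fluorescence ratio over the kinetic read; more negative B-score means stronger inhibition of depolarization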
# TRPC4 potent = TRPC4 (mouse) allosteric potentiation | HEK293 TRPC4beta/mu-opioid, DAMGO EC20, Fluo-4 Ca2+ flux; active compounds read high | 0.42% of 310,000 active | B-score at 10 µM | AID 2227;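 active = B-score of calcium response area above 5 SD of library B-scores, with initial fluorescence ratio within 5 SD of library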;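 note: B-score of integrated fluorescence ratio over time as area under calcium response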
# TRPC4 inh = inhibitors of mouse TRPC4 channel; B-score at 10 µM; 0.39% of 300,000 active; HEK293 TRPC4beta/mu-opioid, DAMGO-evoked Fluo4 calcium flux; active compounds read low;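 active = B-score over 3 SD under the library average, no early fluorescence shift, positive overall ratio signal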
#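 Assay system: HEK293 cells with stable TRPC4beta plus mu-opioid receptor expression. Dosing: single dose. Measured by: Fluo4 Ca2+ flux fluorescence. Also added: DAMGO in two steps, submaximal then maximal. Read-out: B score from integrated Fluo4 fluorescence ratio.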
# TRPC4 sel inh 2 = second check of whether TRPC6 inhibitors also affect mouse TRPC4 | 42% of 920 active | shares compounds with TRPC6 inhibitor | inhibition, % at 10 µM | HEK293 TRPC4/MOR, membrane potential dye fluorescence; channel activated by saturating DAMGO dose | AID 2776;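 active = compounds whose fluorescence signal differed from control wells by over 3 SD, either direction, in both duplicate plates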
# TRPC4 spec = selectivity of TRPC6 inhibitors: effect on mouse TRPC4; activity change, negative = inhibition, % at 10 µM; HEK293 TRPC4/mu-opioid, membrane potential fluorescence; 61% of 920 active; shares compounds with TRPC6 inhibitor;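 active = rise or fall in signal beyond 3 SD of buffer-only wells in both replicate plates, either sign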;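 note: integrated kinetic ratio of fluorescence range over baseline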
# HEK293 MPD ctr 2-1 = second counter-screen for TRPC6 inhibitors: parental HEK293 cells | shares compounds with TRPC6 inhibitor | parental HEK293 membrane potential dye fluorescence; maximal acetylcholine challenge after compound addition | signal change vs control, % at 10 µM | 31% of 920 active | AID 2779;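 active = membrane potential signal moving either way by over 3 SD of the maximum-effect control, in both duplicate plates, meaning non-specific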
# HEK293 MPD ctr-1 = counter-screen for TRPC6 inhibitors: effect in parental HEK293 cells. shares compounds with TRPC6 inhibitor. parental HEK293 membrane potential dye fluorescence. membrane potential signal change, % at 10 µM. 60% of 920 active;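 active = membrane potential signal shifting up or down by more than 3 SD of buffer-only wells, on both duplicate plates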
# HEK293 MPD ctr-2 = checks TRPC6 modulator effects in parental HEK293 cells | 51% of 2,400 active | shares compounds with TRPC6 inhibitor | membrane potential dye fluorescence | membrane potential signal change, % at 10 µM | AID 488924;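 active = membrane potential signal moves up or down beyond 5 SD from buffer-only wells, on both duplicate plates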
# HEK293 MPD ctr 2-2 = second counter-screen for TRPC6 modulators: effect in parental HEK293 cells; shares compounds with TRPC6 inhibitor; membrane potential dye fluorescence; after compound, maximal acetylcholine stimulation; inhibition, % at 10 µM; 14% of 2,400 active; AID 488926;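 active = membrane potential signal drops by more than 5 SD from the mean control signal, in both duplicate plates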;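 note: plate controls were acetylcholine ECmax control wells for no effect and buffer only wells for full effect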
# TRPC4 ctr mod = tests whether TRPC6 modulators also affect mouse TRPC4 | shares compounds with TRPC6 inhibitor | HEK293 TRPC4/mu-opioid, membrane potential fluorescence | percent change from control (negative = decrease, positive = increase), % at 10 µM | 69% of 2,400 active | AID 488927;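 active = membrane potential signal moved up or down beyond 5 SD of buffer control wells, in both duplicate plates, actives on both sides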;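 note: plate controls were assay buffer wells for no effect and DAMGO maximal-effect wells for full effect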
# TRPC4 ctr inh 2 = second check of whether TRPC6 modulators also affect mouse TRPC4. shares compounds with TRPC6 inhibitor. HEK293 TRPC4/mu-opioid, membrane potential dye fluorescence; stimulated with maximal-effect DAMGO. inhibition, % at 10 µM. 55% of 2,400 active. AID 488928;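 active = drop in membrane potential signal beyond 5 SD of the control wells in both duplicate plates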;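 note: TRPC4 counter screen for TRPC6 hits run under conditions tuned for TRPC6 not TRPC4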
# TRPC6 block conf = mouse TRPC6 inhibitor confirmation | shares compounds with TRPC6 inhibitor | HEK293-TRPC6, membrane potential dye, ACh-evoked depolarization | inhibition, % at 10 µM | 43% of 3,300 active;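 active = fluorescence ratio falls more than 5 SD below the full-stimulation control mean, in both duplicate runs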;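 note: integrated fluorescence ratio of peak minus minimum over baseline after agonist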
# TRPC6 act conf = mouse TRPC6 activator confirmation; AID 488961; activation, % at 10 µM; 11% of 2,800 active; shares compounds with TRPC6 inhibitor; HEK293-TRPC6 membrane potential dye fluorescence, FDSS;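 active = ratio signal rise beyond 5 SD above unstimulated control wells' mean, seen in both duplicate runs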;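 note: plate controls were buffer EC0 wells for no effect and acetylcholine ECmax response for full effect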
# The depositor's hits bear a star; i = inactive; . = no result given; ! = a repeat was not active. Only some compounds are listed: those with a hit (about 2.3% of all), similar ones and a draw of the others.
SMILES,TRPC6 activator,FID counter,TRPC4 act,TRPC6 inhibitor,TRPC4 potent,TRPC4 inh,HEK293 MPD ctr-2,HEK293 MPD ctr 2-2,TRPC4 ctr mod,TRPC4 ctr inh 2,TRPC6 block conf,TRPC6 act conf,others
CCCCN(CCCC)CCNC(=O)c1cn(CC)c2ccc(S(=O)(=O)N3CCCC3)cc2c1=O,i,10.9,i,-4.99*,i,i,i,i,i,50.5%*,i,i,
COCCCNC(=O)/C=C/c1cccc(Cl)c1,i,2.1,i,i,i,i,.,.,.,.,.,.,
Cc1ccc(CN(C)C(=O)c2ccccc2Sc2ccccc2C#N)cc1,i,-48.1,i,-5.07*,i,i,104.0%*,i,22.0%*,i,62.5%*,.,
O=C(Nc1cccc(F)c1)Nc1ccnn1C1CCN(C(=O)c2cscn2)CC1,i,-5.5,i,i,i,i,.,.,.,.,.,.,
COc1nc(C)nc2c1sc1nc3c(cc12)COC(C)(C)C3,i,-6.6,i,-6.42*,i,i,i,i,-11.5%*,i,i,i,
COc1ccc(S(=O)(=O)N2CCCCCC2)cc1NC(=O)Cc1ccccc1F,16.3*,-34.5,i,-8.92*,i,i,i,i,i,i,i,i,
CCN(CC)CCN(Cc1cc2cc3c(cc2[nH]c1=O)OCO3)C(=S)NCc1ccco1,i,8.2,i,-5.55*,i,i,i,i,i,58.0%*,i,.,
CC(Sc1ccccc1)C(=O)NNC(=O)c1csc(N2CCOCC2)n1 (configuration not stated),i,.,i,i,i,i,.,.,.,.,.,.,
O=C(NCc1ccco1)c1ccc(Cl)cc1[N+](=O)[O-],i,-4.3,i,i,i,i,.,.,.,.,.,.,
CC(C)(C)NC(=O)Cn1nnc(-c2ccccc2NC(=O)c2cnccn2)n1,12.9*,-3.5,i,-7.14*,i,i,i,i,20.5%*,i,i,72.5%*,
N#Cc1nc(-c2cccc3ccccc23)oc1NCCN1CCCCC1,i,8.6,i,-7.57*,i,i,.,.,.,.,i,i,TRPC4 sel inh 2=i;TRPC4 spec=i;HEK293 MPD ctr 2-1=i;HEK293 MPD ctr-1=i
CCOc1cc(C2C3=C(CC(C)(C)CC3=O)N(C)C3=C2C(=O)CC(C)(C)C3)ccc1O,i,-15.9,i,i,i,i,.,.,.,.,.,.,
CC(N)C12CC3CC(CC(C3)C1)C2 (configuration not stated),i,0.2,i,-5.39*!,i,i,i,i,i,29.5%*,i,i,
CCOC(=O)c1c(C)[nH]c(C(=O)OCC(=O)NC2(C#N)CCCCC2)c1C,i,.,i,i,i,i,.,.,.,.,.,.,
CCOC(=O)[C@@H]1[C@H]2COc3ccccc3[C@H]2N2C(=O)N(c3cccc(F)c3)C(=O)[C@]12C,i,-33.0,i,i,i,i,.,.,.,.,.,.,
CCOC(=O)c1ccc(S(=O)(=O)Nc2ccc(N3CCOCC3)cc2)cc1,i,-16.5,i,i,i,i,.,.,.,.,.,.,
Cc1cc(=O)nc2c3ccccc3n(CC(=O)NC(C)c3ccc4c(c3)OCCO4)n12 (configuration not stated),i,-21.0,i,i,i,i,.,.,.,.,.,.,
CN1CCN(C(=O)c2ccc(Cn3cc(Cl)cn3)o2)CC1,i,-1.3,i,i,i,i,.,.,.,.,.,.,
CC(=O)c1c(C)nc2cc(Cl)ccc2c1N,i,4.1,i,-5.85*,i,i,-65.5%*,i,-12.0%*,32.5%*,i,i,
Oc1c(C(Nc2ccccn2)c2ccccn2)ccc2cccnc12 (configuration not stated),i,-3.6,i,-6.17*,i,i,i,i,9.5%*,i,39.5%*,i,
O=C(NC1CCOc2ccccc21)c1ccccn1 (configuration not stated),i,-5.6,i,i,i,i,.,.,.,.,.,.,
O=C(C1CCN(S(=O)(=O)c2cccs2)CC1)N1CCCC(C(F)(F)F)C1 (configuration not stated),i,-26.1,i,i,i,i,.,.,.,.,.,.,
COc1cc2c(cc1OC)-c1cc3ccc4c(c3c[n+]1CC2)OCO4,i,2.3,i,-7.36*,i,i,i,91.0%*,-193.5%*,37.0%*,46.5%*,i,
CCNc1c2c(nc3ccccc13)CC(C)(C)CC2=O,i,8.6,i,-7.84*,i,i,.,.,.,.,i,i,TRPC4 sel inh 2=65.0%*;TRPC4 spec=i;HEK293 MPD ctr 2-1=i;HEK293 MPD ctr-1=-138.0%*
Cc1cc(C)c(OCCCNC2CCCC2)c(Br)c1,11.6*,16.9,i,-5.4*,i,i,201.0%*,i,43.0%*,53.5%*,i,93.5%*,
COc1ccc(Cl)cc1Nc1nc(N)c2ccccc2n1,i,36.8*,i,-10.8*,i,i,.,.,.,.,80.9%*,i,TRPC4 sel inh 2=46.5%*;TRPC4 spec=-20.0%*;HEK293 MPD ctr 2-1=i;HEK293 MPD ctr-1=-185.0%*
